Compound activity deposited in PubChem BioAssay by several laboratories.
UPR CHOP act: activators of apoptotic arm of unfolded protein response (CHOP). CHO-CHOP luciferase reporter, UPR activation, luminescence; percent of tunicamycin response over DMSO baseline. activation, % at 10 µM. hit rate 0.34% among 330,000. AID 449763;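 active = at 10 µM dose, activation of 40% or more, normalized to positive control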;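 also: 100% = tunicamycin at 10 µg/mL and 0% = DMSO alone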
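assay system = CHO CHOP reporter cells | amount = 500 CHO-CHOP cells per well | buffer or medium = F12 with 10% FBS | incubation = 16-18 h cell attachment, then 6 h compound exposure, 37 °C | detection = luminescence read with Steady-Glo | read-out = percent activation relative to tunicamycin control | controls = tunicamycin high control, DMSO low control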
UPR XBP1 act: activators of adaptive arm of unfolded protein response (XBP1); AID 463104; activation, % at 20 µM; hit rate 0.33% among 330,000; CHO-XBP1 luciferase reporter, IRE1-XBP1 UPR activation, luminescence; percent of tunicamycin response, DMSO as zero;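 active = versus positive control, 20 µM dose yields 30% or more activation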;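 also: 100% = tunicamycin at 10 µg/mL and 0% = DMSO only wells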
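Material: CHO cell line with stable XBP1 luciferase reporter; schedule: 16-18 h cell attachment at 37 °C, then 6 h compound exposure; signal: glow luminescence from Steady-Glo reagent; medium: serum-containing F12 medium, 10% FBS; benchmarks: tunicamycin 10 µg/mL and vehicle-only wells; read-out: percent activation relative to tunicamycin reference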
CHOP inhibitor: inhibitors of CHOP induction in ER stress response; CHO-K1 CHOP-promoter luciferase, tunicamycin-induced, 15-18 h; inhibition, % at 10 µM; hit rate 3.8% among 220,000; AID 2732;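 active = compounds that reduced the stress-induced luciferase reporter signal by more than about 70% of percent inhibition, limit read from the data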;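 also: 0% = tunicamycin plus vehicle and 100% = wells without tunicamycin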
A1 inh: inhibitors of the anti-apoptotic protein A1, read as caspase activation; caspase activation, % (test concentration not listed); hit rate 0.066% among 330,000; MEF A1-2A-BIM cells, Caspase-Glo 3/7 luminescence, 3 h; percent of clofoctol response, vehicle zero; AID 2462;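 active = over half of replicate activation scores above 10%, or exactly half above 10 with the replicate mean above 10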
* marks the source's active call; other numbers are inactive results; / = not tested or not shown. The sample as a whole holds a higher share of hits than the screen did.

SMILES	UPR CHOP act	UPR XBP1 act	CHOP inhibitor	A1 inh
CCOC(=O)c1cc(-c2ccc(N)cc2)sc1N	5	5	36	2
CCCCN(C(=O)c1cc(=O)[nH]c2ccccc12)c1c(N)n(CCCC)c(=O)[nH]c1=O	-1	-5	/	0
CC(C)(C)CC(C)(C)NC(=S)NC1CCN(Cc2ccccc2)CC1	0	3	71*	0
CN1/C(=C\C(=S)NC(=O)c2ccccc2Cl)C(C)(C)c2ccccc21	4	1	22	0
Cc1nn(-c2ccccn2)c2nc(-c3cccs3)cc(C(=O)NCc3ccco3)c12	2	-1	-30	0
CCc1cc2c3c(c(=O)oc2cc1O)CCCC3	-1	1	90*	0
Cc1nc(NC(=O)CC(C)C)sc1-c1csc(Nc2ccc(Cl)cc2)n1	-1	-2	71*	0
O=C(CSc1ccc(-c2ccco2)nn1)Nc1ccccc1F	-1	-2	/	1
COC(=O)c1cn(-c2ccccc2)nc1-c1ccccc1	2	0	8	0
CCOC(=O)c1c(NC(=S)Nc2ccc(F)cc2)sc2c1CCC2	-2	0	74*	0
CCc1ccc(OCCCOc2ccc(C=O)cc2)cc1	0	0	73*	0
Cc1ccc(S(=O)(=O)N(CC(=O)N/N=C/c2ccco2)c2cc(Cl)cc(Cl)c2)cc1	5	-1	75*	0
O=[N+]([O-])c1cccc(C2NCC(c3ccccc3Cl)c3c2[nH]c2ccccc32)c1 (stereo not drawn)	0	-3	85*	0
CN(Cc1ccccc1)Cc1nc2c(c(=O)n(C)c(=O)n2C)n1CCCc1ccccc1	0	1	77*	-1
Cc1cc(/C=C2\SC(=S)NC2=O)c(C)n1-c1ccc(O)cc1	6	-1	-38	-1
COC(=O)[C@@H](NCc1cccc(CN([C@H](C(=O)OC)C(C)C)S(C)(=O)=O)c1)C(C)C	-1	1	/	1
CCCCSc1nnc(CCCCCNC(=O)OC(C)(C)C)o1	-2	-4	79*	0
CCN(CC(=O)Nc1c(F)cccc1F)C(=O)CCc1nc2cc(S(=O)(=O)N3CCOCC3)ccc2n1C	5	2	/	0
CC(C)CCC(C(=O)NC(C)c1ccccc1)C(=O)NC(C)c1ccccc1 (stereo not drawn)	-1	0	/	-1
CC(C)(C)c1ccc(C(=O)Nc2ccccc2NC(=O)c2ccco2)cc1	0	-1	72*	0
CC(C)COc1ccc(CSCCNC(=S)Nc2ccccc2)cc1	1	-1	83*	-1
Cc1cccc(-n2c(SCC(=O)N3CCN(c4ccccn4)CC3)nnc2N2CCOCC2)c1	1	-1	/	0
COc1cccc(CN2C(=O)NC3(CCCCCC3)C2=O)c1	0	4	/	2
O=C(Nc1ccc(N2CCN(C(=O)c3ccc(Cl)cc3)CC2)cc1)c1ccc(Br)o1	-3	-4	77*	1
CCCN1Cc2cccc(C(=O)Nc3ccc4c(c3)OCO4)c2C1=O	1	6	4	0
SMILES	UPR CHOP act	UPR XBP1 act	CHOP inhibitor	A1 inh
COc1ccc(NC(=O)CSc2nnc(-c3ccccc3)n2N)cc1	0	2	-6	0
COc1cccc(-c2nc(N3CC(C)CC(C)C3)c3ccccc3n2)c1O (stereo not drawn)	3	46*	76*	/
CC(C)(Oc1ccc(Cl)cc1)C(=O)OCC(=O)Nc1ncc(Cl)cc1Cl	-2	-2	75*	0
CS(=O)(=O)c1ccc2nc(NC(=O)Nc3ccc(Cl)c(Cl)c3)sc2c1	6	15	13	1
Cc1ccc(-c2nc(N)sc2C)cc1	2	1	-8	-1
O=C(Nc1ccc(N=Nc2ccccc2)cc1)c1ccc(Cl)cc1Cl	0	-1	77*	0
CC(/C=C1\SC(=O)N(CC(=O)Nc2cccc(O)c2)C1=O)=C\c1ccccc1	1	5	95*	0
O=C(COc1ccc(/C=N/NC(=O)c2ccccc2O)cc1)Nc1ccc([N+](=O)[O-])cc1	3	6	90*	0
Cc1ccc(NC(=O)Nc2nnc(Cc3ccc([N+](=O)[O-])cc3)s2)cc1	7	3	76*	0
CCOc1ccccc1OCCC(=O)N1CCN(S(=O)(=O)c2ccccc2[N+](=O)[O-])CC1	0	-1	/	21*
COc1cc(/C=N/N=C(/N)c2nonc2N)cc(Br)c1OCc1cccc(C)c1	2	4	71*	0
COc1ccc(/C=C/C(=O)Nc2cc(C(F)(F)F)ccc2Cl)cc1	-1	0	74*	0
